From PubChem BioAssay
hERG protect: hERG (human) protection from proarrhythmic block; Q12809; CHO-hERG, FluxOR thallium flux, dofetilide IC70 present; activation (rescue from dofetilide block), less the hit threshold, % at 10 µM; actives 0.51% (n = 310,000); AID 1511;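 active means activation above the mean of controls blocked by dofetilide plus 5 SD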;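 further: thallium influx through hERG after potassium depolarization seen as dye fluorescence rise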
KCNK9 block: blocks the human KCNK9 two-pore domain potassium channel. AID 488922. B-score at 10 µM. Q9NPC2. actives 1.2% (n = 310,000). HEK293 KCNK9, FluxOR thallium flux fluorescence; active compounds read low;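 active means ratio B-score over 3 SD below the library mean, with starting fluorescence within 5 SD of its mean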;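 further: negative B-score means less thallium flux so channel inhibition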
KCNK3 block: human KCNK3 channel inhibition, primary screen; O14649; CHO-KCNK3 thallium flux, FluxOR fluorescence; active compounds read low; B-score at 10 µM; actives 0.84% (n = 340,000); AID 602410;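 active means B-score under library mean minus 4 SD, starting fluorescence ratio at most library mean plus 5 SD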;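 further: more negative B-score means stronger inhibition of thallium flux through KCNK3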
Target sequence (O14649 whole entry, looked up): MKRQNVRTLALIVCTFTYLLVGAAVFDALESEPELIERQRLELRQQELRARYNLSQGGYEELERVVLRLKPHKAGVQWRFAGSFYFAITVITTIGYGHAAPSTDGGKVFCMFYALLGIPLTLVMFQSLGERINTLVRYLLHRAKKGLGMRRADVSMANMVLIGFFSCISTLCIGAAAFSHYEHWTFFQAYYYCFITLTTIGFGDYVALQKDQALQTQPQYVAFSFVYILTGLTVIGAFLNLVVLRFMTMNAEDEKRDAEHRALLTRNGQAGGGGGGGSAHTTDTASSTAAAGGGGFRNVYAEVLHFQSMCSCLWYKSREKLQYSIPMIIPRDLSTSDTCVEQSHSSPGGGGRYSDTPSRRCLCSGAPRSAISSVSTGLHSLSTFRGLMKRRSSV
KCC2 mod: modulates chloride dependent transport by human KCC2 | B-score of Tl+ flux slope (higher = more flux/activation; lower = inhibition) at 10 µM | AID 1456 | actives 2.2% (n = 190,000) | KCC2 cells, thallium flux FluoZin-2 fluorescence | Q9H2X9;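 active means thallium flux slope and its plate-corrected score both differing from the plate sample mean at a set confidence after two filtering rounds, in either direction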;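 further: slope of fluorescence scaled to starting intensity during 10 to 20 s after thallium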
KCNQ1 block: blocks the human KCNQ1 potassium channel. P51787. CHO-K1 KCNQ1, FluxOR thallium flux fluorescence; active compounds read high. B-score at 10 µM. actives 1.3% (n = 310,000). AID 2642;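 active means compounds whose thallium flux B-score, printed positive for inhibition, exceeds three library SD while starting fluorescence stays within three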;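 further: channel opened by potassium depolarization with thallium stimulus after 20 min compound exposure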
KCNQ1 pot: human KCNQ1 channel potentiation or activation; P51787; actives 0.35% (n = 310,000); CHO-K1 KCNQ1, thallium flux FluxOR fluorescence; active compounds read high; B-score at 10 µM; AID 2648;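 active means fluorescence ratio B-score, a plate-corrected score, at least three library SD, with initial intensity B-score within 5 SD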
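Medium – assay buffer, equal DMSO in all wells · Material – CHO-K1 cell line with stable KCNQ1 potassium channel expression · Signal – kinetic FluxOR thallium fluorescence, 10-s 1-Hz baseline, 110-s post-stimulus read · Compound – single concentration per compound, DMSO matched to controls · Schedule – 37 °C overnight plating, 90-min dark dye load, 20-min compound pretreatment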
KCNK3 confirm: human KCNK3 channel inhibition, confirmation assay. shares compounds with KCNK3 block. CHO-KCNK3 thallium flux, FluxOR fluorescence; 0% buffer, 100% carvedilol maximal block. ratio percent of control, % at 10 µM. actives 99% (n = 2,400). AID 651638;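 active means ratio percent of control, averaged over triplicates, above buffer control mean plus 5 SD, cut at about 64% in these data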;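 further: ratio is the fluorescence rise from min to max over baseline after thallium stimulus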
KCNK3 noninduced: activity in cells without induced KCNK3 expression; thallium flux ratio (lower = more inhibition) at 10 µM; actives 40% (n = 2,400); non-induced KCNK3 parental cells, FluxOR thallium flux; active compounds read low; shares compounds with KCNK3 block;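 active means thallium flux ratio, averaged over three wells, more than 5 SD below the buffer control mean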;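 further: host cells are CHO cells without KCNK3 induction; ratio is peak minus trough fluorescence over baseline then normalized to buffer controls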
Numbers without * were called inactive; i = inactive; x = no result given. An excerpt weighted towards active compounds, which were near 4.1% of everything screened.

SMILES	hERG protect	KCNK9 block	KCNK3 block	KCC2 mod	KCNQ1 block	KCNQ1 pot	KCNK3 confirm	KCNK3 noninduced
C=CCn1c(SCC(=O)c2cccs2)nc2sc(C)c(C)c2c1=O	-3	i	-9.5*	-1.7	i	i	115*	0.15*
C[C@]12c3[nH]c4ccccc4c3CCN1C(=O)C(CC(=O)NCCC1=CCCCC1)C[C@@H]2C(=O)N1CCCCC1 (stereo partly drawn)	x	x	i	x	x	x	x	x
CCCCCCCCn1c(N2CCN(c3cccc(Cl)c3)CC2)nc2c1c(=O)[nH]c(=O)n2C	-10	i	i	-0.27	i	i	x	x
Cc1ccc(C)c(Cn2c(=O)c3c(nc4n3CCN4Cc3ccco3)n(C)c2=O)c1	-15	i	i	-0.044	i	i	x	x
CC1=CC(C)(C)N2C(=O)C3(C(C#N)=C(N)Oc4cc(O)ccc43)c3c(C)c(C)cc1c32 (stereo not drawn)	-16	i	-8.9*	x	i	i	81*	0.16*
CC(C)c1ccc(NC(=S)Nc2cccc3ccccc23)cc1	-8	i	-8.9*	x	i	i	105*	i
CCOc1nc(CC(C)C)c2c(c1C#N)CC(C)(C)OC2	-14	i	-9*	-0.24	i	i	111*	i
Cn1c(-c2c(N)n(-c3ccccc3)c3nc4ccccc4nc23)nc2ccccc21	-7	i	i	-0.75	i	i	x	x
O=C(c1ccccc1)c1nn(-c2cccc(Cl)c2)c2nc(-c3ccccc3)cc(=O)n12	-8	i	-21*	x	i	i	118*	0.15*
COc1ccccc1OCCCn1c(C)c(C#N)c2ccccc21	-9	i	-10*	x	i	i	119*	0.16*
Cc1cccc(NC(=O)COC(=O)c2ccc(C)c(S(=O)(=O)N3CCCCC3)c2)c1	x	x	-12*	x	x	x	97*	i
Cc1ccc(OC(=O)c2cccc(S(=O)(=O)N3CCCC3)c2)c(-n2nc3ccccc3n2)c1	-6	i	-9.3*	0.48	i	i	110*	i
Cc1cccc(OCCOC(=O)c2c(-c3ccccc3)noc2C)c1	-7	i	-13*	x	i	i	108*	i
CC(C)NC(=S)N=Nc1c(O)[nH]c2ccc([N+](=O)[O-])cc12	-6	i	i	2	i	i	x	x
COC(=O)c1cccc(N2C(=O)C(Cl)=C(N3CCOCC3)C2=O)c1	-1	i	-9.7*	x	i	i	67*	i
CC(=O)c1c(C)[nH]c(C(=O)Nc2ccc(Cl)c(S(=O)(=O)N(C)C)c2)c1C	-35	i	-11*	0.45	i	i	103*	i
Oc1ccccc1Nc1nc(NCc2ccccc2)c2ccccc2n1	-15	i	-12*	-0.15	i	i	137*	i
Cc1onc(-c2ccccc2)c1C(=O)NC(=S)NNC(=O)c1ccncc1	-1	i	i	0.9	i	i	x	x
CCn1c(C)cc(O)c(C(=O)Nc2cccc(Cl)c2)c1=O	-8	i	i	x	i	i	x	x
Cn1c(=O)n(CCCOc2ccc(Cl)cc2)c2ccccc21	-11	i	-8.7*	-0.063	i	i	100*	i
CC(CNC(=S)Nc1cc(F)cc(F)c1)CSc1ccc(Cl)cc1 (stereo not drawn)	-15	i	-13*	0.24	9*	i	117*	0.14*
c1ccc2c(-c3c[nH]c4ccccc34)c3ccccc3nc2c1	1	i	-10*	-0.075	i	i	123*	i
CCn1c(C(=O)N2CCc3ccccc3C2)cc2oc3ccccc3c21	-10	i	-9.1*	-0.016	7*	i	120*	0.15*
O=S(=O)(NCC(c1ccco1)N1CCc2ccccc2C1)c1ccc(Br)cc1 (stereo not drawn)	-8	i	-8.7*	x	i	i	114*	i
